According to paper PMC10900806 (Asian Journal of Pharmaceutical Sciences, 2024):
“Also recorded” adds a separate entry of the source.

Tests used:
Type in all cases: cell-based
[1] = system: B16-F10 cells; conditions: 5 µM, 1 h
[2] = system: B16-F10 cells; test: Endosomal escape, co-localization with LysoTracker Red; conditions: 5 µM, pH 5.5, 15 min then further 15, 30 and 60 min, ImageJ
Procedure, shortened: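 Cells were exposed to a FAM-labelled test peptide (5 µM) at pH 5.5 for 15 min, taken as 0 min, then incubated a further 15, 30 or 60 min. Medium was removed and lysosomes were stained with LysoTracker Red (100 nM, 30 min). After confocal imaging, co-localisation was quantified as Pearson's correlation coefficient (R).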

[3] = system: B16-F10 cells; test: Short-term cytotoxicity, MTT, 1 h; conditions: 1 h incubation, serum-free medium, different pH values, n = 3
Procedure, shortened: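 B16-F10 cells were seeded at 1 × 10^4 per well and cultured overnight. They were incubated 1 h with test compounds at different pH values, and viability was assessed by MTT. Membrane-lytic reference peptides served as positive controls. Data are from three independent experiments, given as mean ± SD.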

[4] = system: B16-F10 cells; test: LDH release assay; conditions: 1 h, pH 7.4 or 5.5, CytoTox-ONE kit, n = 3
[5] = system: B16-F10 cells; test: PI uptake assay; conditions: 10 µM
Procedure, shortened: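 B16-F10 cells (6 × 10^4) were seeded in glass-bottomed dishes and cultured overnight. End point: 1 h exposure to 10 µM test agent at pH 5.5 or 7.4, then fresh DMEM with PI (1 µg/ml) for 10 min before confocal imaging. Kinetics: 10 µM agent was added to DMEM containing PI (1 µg/ml) at pH 5.5, with images taken every 1 min for 30 min.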

[6] = system: erythrocyte suspension; test: Hemolysis assay; conditions: 10% (v/v) mouse erythrocytes in PBS, 1 h, 37 °C, absorbance at 450 nm
Procedure, shortened: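 Heparinised whole mouse blood was centrifuged at 1,000 × g for 15 min. The pellet was washed three times with PBS and resuspended to 10% (v/v) in PBS. Suspension was mixed with test compounds for 1 h at 37 °C, then centrifuged, and supernatant absorbance was read at 450 nm. PBS defined 0% and 0.1% Triton X-100 defined 100% hemolysis.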

[7] = system: caspase-3; test: Caspase-3 activity assay; conditions: B16-F10 cells, 24 h treatment, Caspase-3 assay kit
Procedure, shortened: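 B16-F10 cells were seeded at 5 × 10^5 per well and cultured overnight. They were then exposed to test peptides for 24 h, and caspase-3 activity was measured with a commercial caspase-3 activity kit.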

[8] = system: B16-F10 cells; test: Cell cycle assay; conditions: CPT 5 µM, AAM analogs 5 µM, conjugates 5 µM, 1 h at pH 5.5, then 24 h, n = 3

For “GIGAVLHVLTTGLPALISWIHHHHQC(FAM)-NH2 [FAM-AAM-1]”, the “cellular uptake of FAM-labeled peptides, confocal microscopy” value ([1]; serum-free medium, pH 7.4 or 5.5) was “higher cellular uptake in B16-F10 cells at pH 5.5 than that at pH 7.4” and the “Pearson's correlation coefficients (r) between FAM-AAM-1 and LysoTracker Red” value [2] was “r-values became gradually low over time”.
melittin was tested, and the “short-term cytotoxicity against B16-F10 cells” value [3] was “high cytotoxicity to B16-F10 cells, even at 1.25 µM; also recorded: no obvious pH dependence”, the “LDH release (membrane-lytic activity)” value [4] was “strong release of LDH at both pH 7.4 and 5.5” and the “PI uptake (PI-positive cells, membrane-disruptive activity)” value ([5]; 1 h, pH 7.4 and 5.5, PI 1 µg/ml, confocal) was “showed no obvious difference”. The “membrane-lytic behavior in time-lapse images” value ([5]; pH 5.5, PI 1 µg/ml, images every 1 min for 30 min) was “developed necrosis, including rounding, blebbing, swelling, and bursting” and the hemolytic activity [6] was “extreme hemolytic activity”.
`CC[C@@]1(O)C(=O)OCc2c1cc1n(c2=O)Cc2cc3ccccc3nc2-1` [CPT, camptothecin] was tested, and the “cellular uptake of CPT and peptide-CPT conjugates (blue fluorescence, confocal)” value ([1]; pH 7.4 or 5.5, near UV excitation) was “distinction of fluorescence intensity between pH 7.4 and pH 5.5 was not obvious”, the caspase-3 activation [7] was “significantly activated caspase-3” and the cell cycle distribution [8] was “significantly increased the cell proportion in the G2/M phase and decreased the cell proportion in the G0/G1 and S phases”.
